Measurements collected from several papers.
Lines come from different studies, so protocols differ.
Target: Muscle, skeletal receptor tyrosine-protein kinase (MUSK, Homo sapiens, UniProt O15146)
Sequence (O15146 24-869, as in one of the studies): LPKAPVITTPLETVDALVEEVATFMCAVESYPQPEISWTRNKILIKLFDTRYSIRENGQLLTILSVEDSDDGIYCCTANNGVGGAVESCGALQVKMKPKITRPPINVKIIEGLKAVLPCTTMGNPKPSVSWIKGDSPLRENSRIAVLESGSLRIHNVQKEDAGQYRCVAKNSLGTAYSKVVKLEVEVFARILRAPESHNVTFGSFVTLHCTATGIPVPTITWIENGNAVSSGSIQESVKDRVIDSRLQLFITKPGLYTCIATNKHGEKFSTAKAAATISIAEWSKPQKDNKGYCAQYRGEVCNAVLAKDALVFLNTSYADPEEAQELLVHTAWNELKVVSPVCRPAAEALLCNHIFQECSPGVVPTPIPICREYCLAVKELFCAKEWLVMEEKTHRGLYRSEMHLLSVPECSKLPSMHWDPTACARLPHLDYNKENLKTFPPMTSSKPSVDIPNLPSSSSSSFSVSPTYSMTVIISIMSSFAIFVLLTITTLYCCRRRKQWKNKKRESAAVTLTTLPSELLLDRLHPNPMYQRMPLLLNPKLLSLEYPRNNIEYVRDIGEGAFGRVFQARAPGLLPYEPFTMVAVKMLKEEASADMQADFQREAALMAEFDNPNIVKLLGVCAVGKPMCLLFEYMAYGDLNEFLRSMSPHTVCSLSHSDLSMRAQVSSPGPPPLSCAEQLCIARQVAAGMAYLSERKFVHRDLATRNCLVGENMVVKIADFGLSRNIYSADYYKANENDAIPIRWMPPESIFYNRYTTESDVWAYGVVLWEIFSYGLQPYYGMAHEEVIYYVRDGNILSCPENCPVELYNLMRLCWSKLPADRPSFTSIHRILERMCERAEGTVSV

Structure (SMILES)	test	setting	remaining binding [%]
O=C(c1ccc(Nc2ncc(Cl)c(-c3ccc(Cl)s3)n2)cc1)N1CCC(N2CCCC2)CC1	binding, competition with immobilised ligand	1 µM	57
COc1ccnn2ncc(-c3ccnc(N(C)C)n3)c12	binding	1 µM	93
CCCCN(CCCC)C(=O)CN1C[C@@H](c2cc(OC)c3c(c2)OCO3)[C@H](C(=O)O)[C@H]1CC(C)(C)CCC	cell-free assay, competition with immobilised ligand	1 µM	78.7
CN(C)c1nccc(-c2cnc3ncccn23)n1	binding	1 µM	83
O=C(Nc1c[nH]nc1C(=O)NC1CCNCC1)c1cc(F)cc(F)c1	binding, competition with immobilised ligand	1 µM	88
O=C(NCc1ncc(C(F)(F)F)cc1Cl)c1ccc2c(c1)C1(CCS(=O)(=O)CC1)[C@@H](C1CC1)N2S(=O)(=O)c1ccc(F)cc1	cell-free assay, competition with immobilised ligand	1 µM	79
CCN1CCN(Cc2ccc(C(=O)Nc3ccc(C)c(Oc4ccc5c(c4)CC(=O)N5)c3)cc2C(F)(F)F)CC1	binding, competition with immobilised ligand	1 µM	100
FC(F)(F)c1ccc2c(c1)nc(-c1cccnc1)n2C1CC1	cell-free assay, competition with immobilised ligand	1 µM	100
C=CC(=O)N1CCC(C(=O)NCC(=O)N2CCN(c3nc(-c4cnc(N)nc4C(F)F)nc(N4CCOCC4)n3)CC2)CC1	binding, competition with immobilised ligand	1 µM	79
c1cnn2ncc(-c3ccnc(N4CCC45COC5)n3)c2c1	binding	1 µM	80
O=C(NCCCN1CCOCC1)c1ccc(Nc2nccc(-c3cc4ccccc4s3)n2)cc1	binding, competition with immobilised ligand	1 µM	77
Cc1c(NC(=O)c2cc(C(N)=O)nc3cc(F)ccc23)c(C(F)(F)F)nn1Cc1ccc(C#N)cc1	cell-free assay, competition with immobilised ligand	1 µM	95
Cc1cnn2ncc(-c3ccnc(N(C)C)n3)c2c1	binding	1 µM	79
N#Cc1ccc(Nc2ccc3[nH]c(=O)[nH]c3c2)c(Cl)c1	cell-free assay, competition with immobilised ligand	1 µM	100
COc1ncc2cc3ccccc3nc2c1C#N	cell-free assay, competition with immobilised ligand	5 µM	100
COc1cnc(Nc2cccc(S(N)(=O)=O)c2)nc1N1CCN(c2ccccc2)CC1	binding, competition with immobilised ligand	1 µM	97
N[C@@H]1CCN(c2nccc(-c3cnn4ncccc34)n2)C1	binding	1 µM	100
O=C(NCCCN1CCOCC1)c1ccc(Nc2ncc(Cl)c(-c3ccc(Cl)s3)n2)cc1	binding, competition with immobilised ligand	1 µM	54
CN(C)c1ncc(F)c(-c2cnn3ncccc23)n1	binding	1 µM	100
C[C@@H](c1ccc(-n2cnc3c(N)ncnc32)cc1)N1CCc2nn(C)c(Cc3ccccc3)c2C1=O	binding, competition with immobilised ligand	0.1 µM	68
C[C@@H]1CCN(c2nccc(-c3cnn4ncccc34)n2)C1	binding	1 µM	92
CN([C@@H]1CCc2c(CC(=O)O)c3cc(S(C)(=O)=O)ccc3n2C1)S(=O)(=O)c1ccc(F)cc1	cell-free assay, competition with immobilised ligand	1 µM	100
